Data: ChEMBL document CHEMBL4261600 (Eur J Med Chem, 2018)
Calls of active or inactive are those of the source.

Legend:
[1] = molecular target: Casein kinase I isoform gamma-3 (Homo sapiens) (UniProt Q9Y6M4); assay: Binding affinity to wild-type human full length CSNK1G3 (M1 to K447 residues) expressed in bacterial expression system assessed as remaining unbound target protein level at 1000 nM by Kinomescan method relative to control
Outline: (§1)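 Single-point competition binding screen across a panel of 468 kinases and mutants, with the inhibitor at 1 μM. Binding is read out as percent of a DMSO control, and targets below 1 percent control were classed as strong binders.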

[2] = molecular target: Mitogen-activated protein kinase kinase kinase 20 (Homo sapiens) (UniProt Q9NYL2); assay: Binding affinity to wild-type human partial length ZAK (M1 to L331 residues) expressed in bacterial expression system assessed as remaining unbound target protein level at 1000 nM by Kinomescan method relative to control
Chain of Mitogen-activated protein kinase kinase kinase 20 (Homo sapiens) (Q9NYL2 2-800 limits assumed): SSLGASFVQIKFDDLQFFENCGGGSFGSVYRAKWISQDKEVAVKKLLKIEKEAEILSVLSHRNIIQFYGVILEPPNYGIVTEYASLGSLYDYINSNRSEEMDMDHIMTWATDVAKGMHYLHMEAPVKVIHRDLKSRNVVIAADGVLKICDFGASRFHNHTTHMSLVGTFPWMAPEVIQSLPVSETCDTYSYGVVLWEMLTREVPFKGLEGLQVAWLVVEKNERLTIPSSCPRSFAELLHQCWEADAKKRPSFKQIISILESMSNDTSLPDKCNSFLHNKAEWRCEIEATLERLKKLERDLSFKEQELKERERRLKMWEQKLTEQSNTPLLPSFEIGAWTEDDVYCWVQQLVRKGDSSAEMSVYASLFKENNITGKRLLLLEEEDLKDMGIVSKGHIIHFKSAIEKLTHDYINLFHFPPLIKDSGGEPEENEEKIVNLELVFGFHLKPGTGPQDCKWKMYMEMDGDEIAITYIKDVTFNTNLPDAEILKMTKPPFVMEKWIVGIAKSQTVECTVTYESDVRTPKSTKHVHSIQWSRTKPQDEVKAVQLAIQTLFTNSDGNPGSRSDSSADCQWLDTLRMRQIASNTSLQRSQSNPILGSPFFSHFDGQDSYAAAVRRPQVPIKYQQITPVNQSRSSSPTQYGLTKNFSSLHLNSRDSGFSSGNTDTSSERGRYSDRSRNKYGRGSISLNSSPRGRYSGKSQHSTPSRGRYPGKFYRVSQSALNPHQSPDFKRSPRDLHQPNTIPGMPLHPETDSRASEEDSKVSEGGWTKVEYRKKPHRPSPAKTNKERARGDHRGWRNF

[3] = molecular target: Dual serine/threonine and tyrosine protein kinase (Homo sapiens) (UniProt Q6XUX3); assay: Binding affinity to wild-type human full length RIPK5 (M1 to T929 residues) expressed in mammalian expression system assessed as remaining unbound target protein level at 1000 nM by Kinomescan method relative to control
Chain of Dual serine/threonine and tyrosine protein kinase (Homo sapiens) (Q6XUX3 whole entry, the tested form may be a part): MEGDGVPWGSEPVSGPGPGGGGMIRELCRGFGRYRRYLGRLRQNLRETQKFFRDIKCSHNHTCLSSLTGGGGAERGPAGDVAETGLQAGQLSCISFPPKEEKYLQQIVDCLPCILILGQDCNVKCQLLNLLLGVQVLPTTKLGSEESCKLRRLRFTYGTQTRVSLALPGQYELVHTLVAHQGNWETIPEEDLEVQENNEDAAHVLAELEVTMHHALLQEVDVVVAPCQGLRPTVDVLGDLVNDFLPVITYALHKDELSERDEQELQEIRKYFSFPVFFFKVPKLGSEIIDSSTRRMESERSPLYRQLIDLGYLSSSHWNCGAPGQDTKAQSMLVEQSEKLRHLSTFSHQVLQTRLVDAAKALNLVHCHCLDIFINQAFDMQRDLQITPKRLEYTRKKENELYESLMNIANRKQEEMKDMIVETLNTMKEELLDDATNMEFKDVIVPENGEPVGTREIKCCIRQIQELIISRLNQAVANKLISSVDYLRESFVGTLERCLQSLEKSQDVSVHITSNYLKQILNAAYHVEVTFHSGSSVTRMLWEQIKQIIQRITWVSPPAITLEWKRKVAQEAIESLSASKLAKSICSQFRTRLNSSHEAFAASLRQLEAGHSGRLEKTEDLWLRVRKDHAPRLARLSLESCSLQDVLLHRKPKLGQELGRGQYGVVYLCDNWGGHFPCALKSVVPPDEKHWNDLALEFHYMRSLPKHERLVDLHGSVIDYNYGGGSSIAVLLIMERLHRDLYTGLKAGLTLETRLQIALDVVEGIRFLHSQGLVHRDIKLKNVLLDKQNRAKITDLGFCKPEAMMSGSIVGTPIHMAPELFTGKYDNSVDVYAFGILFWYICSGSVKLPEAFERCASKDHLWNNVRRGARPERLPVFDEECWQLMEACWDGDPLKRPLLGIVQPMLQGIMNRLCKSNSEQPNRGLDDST
Outline: (§2)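 KINOMEscan competition binding profile across a panel of 468 kinases and mutants, with the inhibitor tested at a single concentration of 1 μM. Binding is reported as percent of control, meaning signal relative to a DMSO control.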

[4] = molecular target: Tyrosine-protein kinase receptor TYRO3 (Homo sapiens) (UniProt Q06418); assay: Binding affinity to wild-type human partial length TYRO3 (S497 to T814 residues) expressed in bacterial expression system assessed as remaining unbound target protein level at 1000 nM by Kinomescan method relative to control
Chain of Tyrosine-protein kinase receptor TYRO3 (Homo sapiens) (Q06418 whole entry, the tested form may be a part): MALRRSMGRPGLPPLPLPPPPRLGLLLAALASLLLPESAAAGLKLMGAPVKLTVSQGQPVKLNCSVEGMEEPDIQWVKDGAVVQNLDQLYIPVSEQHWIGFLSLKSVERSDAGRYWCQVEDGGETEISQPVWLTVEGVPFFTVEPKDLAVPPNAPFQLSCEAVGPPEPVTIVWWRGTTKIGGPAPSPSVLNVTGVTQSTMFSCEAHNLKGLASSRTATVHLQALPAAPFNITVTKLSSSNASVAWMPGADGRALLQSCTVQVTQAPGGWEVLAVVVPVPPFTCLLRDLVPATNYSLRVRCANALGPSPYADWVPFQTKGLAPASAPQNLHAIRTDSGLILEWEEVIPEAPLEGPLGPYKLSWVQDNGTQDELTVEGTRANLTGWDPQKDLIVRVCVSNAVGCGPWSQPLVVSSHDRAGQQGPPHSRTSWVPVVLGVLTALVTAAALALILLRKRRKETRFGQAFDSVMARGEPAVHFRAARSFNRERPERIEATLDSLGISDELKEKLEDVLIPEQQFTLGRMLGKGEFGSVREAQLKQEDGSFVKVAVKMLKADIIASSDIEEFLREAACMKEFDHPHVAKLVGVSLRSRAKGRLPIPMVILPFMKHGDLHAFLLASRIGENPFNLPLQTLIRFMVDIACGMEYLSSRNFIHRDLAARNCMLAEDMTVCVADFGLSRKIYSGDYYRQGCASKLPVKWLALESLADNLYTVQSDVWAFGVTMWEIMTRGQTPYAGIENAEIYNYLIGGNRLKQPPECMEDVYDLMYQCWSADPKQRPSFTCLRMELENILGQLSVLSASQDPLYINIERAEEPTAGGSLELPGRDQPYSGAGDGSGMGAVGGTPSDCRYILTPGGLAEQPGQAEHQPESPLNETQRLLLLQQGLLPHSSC

[5] = molecular target: Myotonin-protein kinase (Homo sapiens) (UniProt Q09013); assay: Binding affinity to wild-type human partial length DMPK (V47 to V415 residues) expressed in bacterial expression system assessed as remaining unbound target protein level at 1000 nM by Kinomescan method relative to control
Chain of Myotonin-protein kinase (Homo sapiens) (Q09013 whole entry, the tested form may be a part): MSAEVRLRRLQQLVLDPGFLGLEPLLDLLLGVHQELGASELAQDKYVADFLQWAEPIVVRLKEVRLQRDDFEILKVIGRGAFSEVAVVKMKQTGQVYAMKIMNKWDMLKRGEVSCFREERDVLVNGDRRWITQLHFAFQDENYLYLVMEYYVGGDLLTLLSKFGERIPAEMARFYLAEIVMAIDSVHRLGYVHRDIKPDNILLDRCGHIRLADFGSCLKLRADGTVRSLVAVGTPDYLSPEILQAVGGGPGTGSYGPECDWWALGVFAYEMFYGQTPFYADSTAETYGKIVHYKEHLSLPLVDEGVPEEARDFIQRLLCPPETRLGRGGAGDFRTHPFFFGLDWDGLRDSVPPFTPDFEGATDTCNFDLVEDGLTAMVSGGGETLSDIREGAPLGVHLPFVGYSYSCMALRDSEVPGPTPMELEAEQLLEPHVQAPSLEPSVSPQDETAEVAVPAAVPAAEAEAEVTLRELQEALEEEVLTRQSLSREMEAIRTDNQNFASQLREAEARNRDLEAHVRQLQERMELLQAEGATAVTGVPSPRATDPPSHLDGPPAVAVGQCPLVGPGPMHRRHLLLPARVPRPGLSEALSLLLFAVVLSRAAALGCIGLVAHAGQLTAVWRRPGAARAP

[6] = molecular target: Serine/threonine-protein kinase haspin (Homo sapiens) (UniProt Q8TF76); assay: Binding affinity to wild-type human partial length HASPIN (I452 to K798 residues) expressed in mammalian expression system assessed as remaining unbound target protein level at 1000 nM by Kinomescan method relative to control
Outline: (§3)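 KINOMEscan binding panel of 468 kinases/mutants. Inhibitor was tested at a single concentration of 1 μM. Binding is reported as percent of control, defined relative to a DMSO control.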

[7] = molecular target: Maternal embryonic leucine zipper kinase (Homo sapiens) (UniProt Q14680); assay: Binding affinity to wild-type human full length MELK (M1 to V651 residues) expressed in bacterial expression system assessed as remaining unbound target protein level at 1000 nM by Kinomescan method relative to control; outline: as §1
Chain of Maternal embryonic leucine zipper kinase (Homo sapiens) (Q14680 whole entry, looked up, the tested form may be a part): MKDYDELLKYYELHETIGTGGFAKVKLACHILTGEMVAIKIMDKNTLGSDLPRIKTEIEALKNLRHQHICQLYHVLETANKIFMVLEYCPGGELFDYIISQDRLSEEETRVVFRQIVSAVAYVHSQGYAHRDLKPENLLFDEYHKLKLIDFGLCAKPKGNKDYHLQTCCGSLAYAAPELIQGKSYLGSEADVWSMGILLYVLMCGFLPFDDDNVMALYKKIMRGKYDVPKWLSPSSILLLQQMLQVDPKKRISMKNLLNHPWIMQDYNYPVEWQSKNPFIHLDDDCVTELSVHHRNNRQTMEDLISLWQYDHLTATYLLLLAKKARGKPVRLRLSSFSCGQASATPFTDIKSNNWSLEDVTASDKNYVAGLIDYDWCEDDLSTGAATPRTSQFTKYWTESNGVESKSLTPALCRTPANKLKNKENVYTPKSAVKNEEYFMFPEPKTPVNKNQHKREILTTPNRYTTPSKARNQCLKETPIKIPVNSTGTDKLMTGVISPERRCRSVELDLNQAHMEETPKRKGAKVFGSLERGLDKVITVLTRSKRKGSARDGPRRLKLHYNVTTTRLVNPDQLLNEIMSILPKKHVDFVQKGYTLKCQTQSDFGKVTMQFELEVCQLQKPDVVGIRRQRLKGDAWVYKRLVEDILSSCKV

[8] = molecular target: Serine/threonine-protein kinase Nek6 (Homo sapiens) (UniProt Q9HC98); assay: Binding affinity to wild-type human full length NEK6 (M8 to T313 residues) expressed in bacterial expression system assessed as remaining unbound target protein level at 1000 nM by Kinomescan method relative to control; outline: as §2
Chain of Serine/threonine-protein kinase Nek6 (Homo sapiens) (Q9HC98 whole entry, the tested form may be a part): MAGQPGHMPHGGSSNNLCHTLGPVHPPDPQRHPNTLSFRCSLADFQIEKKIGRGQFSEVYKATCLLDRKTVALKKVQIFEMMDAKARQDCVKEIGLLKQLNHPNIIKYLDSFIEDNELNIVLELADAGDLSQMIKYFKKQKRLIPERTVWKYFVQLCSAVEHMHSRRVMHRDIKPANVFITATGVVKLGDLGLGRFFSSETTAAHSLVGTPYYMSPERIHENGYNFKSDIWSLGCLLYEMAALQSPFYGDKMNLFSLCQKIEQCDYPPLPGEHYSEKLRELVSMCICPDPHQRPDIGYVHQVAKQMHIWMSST

[9] = molecular target: CDK4/Cyclin D3 (Homo sapiens) (UniProt P11802+P30281); assay: Binding affinity to wild-type human full length CDK4/cyclinD3 (M1 to E303 residues) expressed in mammalian expression system assessed as remaining unbound target protein level at 1000 nM by Kinomescan method relative to control
Outline: (§4)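 KINOMEscan competitive binding profile at 1 μM inhibitor. Remaining target binding reported as percent of DMSO control.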

[10] = molecular target: Homeodomain-interacting protein kinase 3 (Homo sapiens) (UniProt Q9H422); assay: Binding affinity to wild-type human partial length HIPK3 (M153 to N562 residues) expressed in mammalian expression system assessed as remaining unbound target protein level at 1000 nM by Kinomescan method relative to control; outline: as §3
[11] = molecular target: Serine/threonine-protein kinase mTOR (Homo sapiens) (UniProt P42345); assay: Binding affinity to wild-type human partial length MTOR (L1382 to W2549 residues) expressed in mammalian expression system assessed as remaining unbound target protein level at 1000 nM by Kinomescan method relative to control
[12] = molecular target: Aurora kinase B (Homo sapiens) (UniProt Q96GD4); assay: Binding affinity to wild-type human partial length AURKB (D25 to A303 residues) expressed in mammalian expression system assessed as remaining unbound target protein level at 1000 nM by Kinomescan method relative to control
Outline: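 Profiled in a KINOMEscan binding panel with the inhibitor at a single concentration of 1 μM. Binding to each kinase was read out as percent of control, relative to a DMSO control. Strong binders were defined as those with a percent control value below 1.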

[13] = molecular target: Casein kinase I isoform delta (Homo sapiens) (UniProt P48730); assay: Binding affinity to wild-type human full length CSNK1D (M1 to K409 residues) expressed in bacterial expression system assessed as remaining unbound target protein level at 1000 nM by Kinomescan method relative to control; outline: as §4
Chain of Casein kinase I isoform delta (Homo sapiens) (P48730 whole entry, looked up, the tested form may be a part, canonical isoform): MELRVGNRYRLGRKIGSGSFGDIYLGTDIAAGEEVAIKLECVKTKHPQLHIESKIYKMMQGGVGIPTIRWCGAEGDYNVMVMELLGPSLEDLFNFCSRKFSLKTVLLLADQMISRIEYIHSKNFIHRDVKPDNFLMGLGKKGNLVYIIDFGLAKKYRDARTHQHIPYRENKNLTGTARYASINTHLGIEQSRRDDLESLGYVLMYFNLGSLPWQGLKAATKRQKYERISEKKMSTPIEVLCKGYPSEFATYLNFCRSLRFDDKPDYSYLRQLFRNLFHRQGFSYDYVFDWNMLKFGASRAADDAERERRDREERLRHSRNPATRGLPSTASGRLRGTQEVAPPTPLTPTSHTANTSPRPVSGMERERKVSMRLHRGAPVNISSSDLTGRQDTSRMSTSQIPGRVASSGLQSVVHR

[14] = molecular target: Mitogen-activated protein kinase kinase kinase 13 (Homo sapiens) (UniProt O43283); assay: Binding affinity to wild-type human full length LZK (M1 to W966 residues) expressed in mammalian expression system assessed as remaining unbound target protein level at 1000 nM by Kinomescan method relative to control; outline: as §2
MV4-11 = assay: Antitumor activity against human MV4-11 cells xenografted in nu/nu mouse assessed as tumor growth inhibition at 10 mg/kg, po administered via gavage for 21 days measured on day 21 post last dose; assay type: functional, organism-based
Outline: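 Female nu/nu mice, five weeks old, implanted subcutaneously in the right flank with 5 million MV4-11 cells in PBS/Matrigel 1:1. Daily oral gavage in 0.5% methylcellulose/0.4% Tween80 started at tumor volume 200–400 mm³, 10, 20 or 30 mg/kg/day or vehicle, 5 mice per group. Tumor volume (W²×L)/2 and body weight measured daily; mean ± SEM.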

[15] = MRT (0 to t) in beagle dog at 10 mg/kg, po by LC-MS/MS analysis; assay type: ADME, organism-based, Canis lupus familiaris; conditions: in vivo
[16] = molecular target: Vascular endothelial growth factor receptor 1 (Homo sapiens) (UniProt P17948); assay: Binding affinity to wild-type human partial length FLT1 (R781 to F1239 residues) expressed in bacterial expression system assessed as remaining unbound target protein level at 1000 nM by Kinomescan method relative to control
[17] = test system: Hepatocyte growth factor receptor (Homo sapiens), P08581 [Y1235D]; assay: Binding affinity to human partial length MET Y1235D mutant (D1010 to S1367 residues) expressed in bacterial expression system assessed as remaining unbound target protein level at 1000 nM by Kinomescan method relative to control
Outline: (§5)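 KINOMEscan competition-binding profiling across the panel of 468 kinases and mutants, with inhibitor tested at 1 μM. Binding is expressed as percent of control, with DMSO as the reference control.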

[18] = test system: Epidermal growth factor receptor (Homo sapiens), P00533 [G719S]; assay: Binding affinity to human partial length EGFR G719S mutant (R669 to V1011 residues) expressed in bacterial expression system assessed as remaining unbound target protein level at 1000 nM by Kinomescan method relative to control; outline: as §5
[19] = molecular target: Cyclin-dependent kinase 7 (Homo sapiens) (UniProt P50613); assay: Inhibition of CDK7 in human MEC1 cells assessed as decrease in RNA polymerase 2 phosphorylation at Ser 5 residues up to 3 uM after 2 hrs by immunoblotting analysis; assay type: cell-based
Chain of Cyclin-dependent kinase 7 (Homo sapiens) (P50613 whole entry): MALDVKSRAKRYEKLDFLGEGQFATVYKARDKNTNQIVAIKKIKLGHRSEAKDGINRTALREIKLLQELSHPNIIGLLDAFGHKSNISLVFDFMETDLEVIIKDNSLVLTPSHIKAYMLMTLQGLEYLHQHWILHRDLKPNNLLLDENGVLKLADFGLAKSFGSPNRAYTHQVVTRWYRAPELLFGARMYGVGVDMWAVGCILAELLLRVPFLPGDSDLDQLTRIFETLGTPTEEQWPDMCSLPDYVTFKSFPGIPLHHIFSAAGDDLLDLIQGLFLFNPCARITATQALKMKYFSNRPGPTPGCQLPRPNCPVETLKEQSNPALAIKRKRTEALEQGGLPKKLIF

COCCN[C@H]1CC[C@H](Nc2cc(-c3csc(NCC4(C#N)CCOCC4)n3)c(Cl)cn2)CC1
Activity [1]: 90% | Activity [2]: 96% | Activity [3]: 95% | Activity [4]: 68% | Activity [5]: 100% | Activity [6]: 94% | Activity [7]: 75% | Activity [8]: 94% | Activity [9]: 72% | Activity [10]: 86% | Activity [11]: 90% | Activity [12]: 100% | Activity [13]: 66% | Activity [14]: 99% | TGI (MV4-11): inactive | MRT last [15]: 3.59 h | Activity [16]: 98% | Activity [17]: 96% | Activity [18]: 82% | inhibition [19]: inactive
